In ChEMBL document CHEMBL1151837, “Structural reassignment, absolute configuration, and conformation of hypurticin, a highly flexible polyacyloxy-6-heptenyl-5,6-dihydro-2H-pyran-2-one” (J Nat Prod, 2009) one finds IC50 and Activity data, which are given here for 3 compounds.

One assay has as its system HEp-2. Put plainly: Cytotoxicity against human Hep2 cells after 72 hrs by sulforhodamine B assay. In kind it is functional, cell-based. Particulars: HEp-2, 72 h. The essentials: (§1)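 Cells kept in RPMI 1640 with 10% FBS at 37 °C, 5% CO2, humidified. Log-phase cells treated in triplicate at 0.16–20.0 µg/mL for 72 h. Cell density read by sulforhodamine B. Value is the dose giving 50% inhibition of control growth (ED50). Ellipticine served as positive control.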
In general terms: In SRB staining, fixed cells bind dye roughly in proportion to their protein.

The subject of another assay is KB. Put plainly: Cytotoxicity against human KB cells after 72 hrs by sulforhodamine B assay. In kind it is functional, cell-based. The procedure, abridged:
as §1

Assay [1] concerns HeLa. The assay can be described thus: Cytotoxicity against human HeLa cells after 72 hrs by sulforhodamine B assay. Type of assay: functional, cell-based. The essentials:
as §1

Assay [2] has as its system HeLa. Put plainly: Cell cycle arrest in human HeLa cells assessed as accumulation at G1 phase at 10 times IC50 after 48 hrs by flow cytometry. In kind it is functional. The procedure, abridged: (§2)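 HeLa cells in log phase exposed 48 h to compound in DMSO at ten times its cytotoxicity IC50. Fixed in cold 70% (v/v) EtOH, then stained 12 h at 4 °C with Triton X-100, trisodium citrate and RNase A, and filtered through nylon mesh. DNA content measured by flow cytometry gives the percentage of cells in G1, S and G2.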
For orientation: In flow cytometry, cells or beads pass a laser one at a time.

The test system of assay [3] is HeLa. Put plainly: Cell cycle arrest in human HeLa cells assessed as accumulation at S phase at 10 times IC50 after 48 hrs by flow cytometry. Type of assay: functional. The essentials:
as §2

In assay [4] the test system is HeLa. The assay can be described thus: Cell cycle arrest in human HeLa cells assessed as accumulation at G2 phase at 10 times IC50 after 48 hrs by flow cytometry. In kind it is functional. The essentials:
as §2

In brackets after ≈: the same amount, converted by molar mass.

One may read the IC50 as the point on the concentration scale where inhibition reaches its midpoint. Read a low IC50 as greater potency in that assay. On to `Cc1c2ccncc2c(C)c2c1[nH]c1ccccc12` [ELLIPTECINE], for which the IC50 in the assay with HEp-2, in the assay on KB and with HeLa [1] was 0.4 µg/mL (≈ 1.62 µM) throughout.

Consider `CC(=O)O[C@H](/C=C\[C@H]1CC=CC(=O)O1)C[C@@H](OC(C)=O)[C@H](C)OC(C)=O` [HYPTOLIDE], for which the figures for the Activity in the assay with HeLa [2], in the assay on HeLa [3] and with HeLa [4] were 34%, 57% and 7%, respectively. The results for the IC50 in the assay on HEp-2, in the assay on KB and in the assay with HeLa [1] were 6.2 µg/mL (≈ 16.8 µM), 3.6 µg/mL (≈ 9.77 µM) and 2.8 µg/mL (≈ 7.6 µM), respectively.

For `CC(=O)O[C@H]([C@@H](OC(C)=O)[C@H](/C=C\[C@H]1CC=CC(=O)O1)OC(C)=O)[C@H](C)OC(C)=O` [SPICIGEROIDE], the results for the Activity with HeLa [2], with HeLa [3] and with HeLa [4] were 40%, 34% and 23%, respectively. Further, the IC50 in the assay with HEp-2 came out at 9.4 µg/mL (≈ 22 µM); with KB it was 5.4 µg/mL (≈ 12.7 µM); with HeLa [1] it was 15.9 µg/mL (≈ 37.3 µM).
